Source: ChEMBL document CHEMBL4152320, “Discovery and development of novel salicylate synthase (MbtI) furanic inhibitors as antitubercular agents” (Eur J Med Chem, 2018)
≈ marks a conversion by molar mass, not a printed value. Calls of active or inactive are those of the source. The calls are words filed in the database; no cut-off is given here.

Experiments:
[1] = test system: Mycobacterium tuberculosis; experiment: Inhibition of Mycobacterium tuberculosis salicylate synthase expressed in Escherichia coli BL21(DE3) assessed as residual activity at 100 uM using chorismic acid as substrate in presence of NADH by l-lactic dehydrogenase enzyme coupled assay relative to control
[2] = Inhibition of Mycobacterium tuberculosis salicylate synthase expressed in Escherichia coli BL21(DE3) using chorismic acid as substrate in presence of NADH by l-lactic dehydrogenase enzyme coupled assay
Procedure, shortened: (§1)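 IC50 at subsaturating chorismic acid (50 µM) via LDH-coupled NADH assay, 37 °C, 50 mM HEPES pH 8.0, 10 mM MgCl2, 10-20 µM MbtI; activity at varied inhibitor fitted to A[I] = A[0]×(1−[I]/([I]+IC50)). Aggregation controls run with BSA or Triton X-100 added (line 8 BSA, line 11 Triton).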

[3] = test system: Mycobacterium tuberculosis; experiment: Antimycobacterial activity against Mycobacterium tuberculosis H37Rv; format: functional
Procedure, shortened: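 MIC99 vs M. tuberculosis H37Rv on solid medium. Single colony grown in 7H9 + 10% OADC at 37 °C to exponential phase (~10^8 CFU/mL), diluted to ~10^6 CFU/mL, about 1 µL streaked onto plates with two-fold serial compound dilutions; MIC = lowest concentration inhibiting growth; triplicate.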

[4] = Competitive inhibition of Mycobacterium tuberculosis salicylate synthase expressed in Escherichia coli BL21(DE3) using varying levels of chorismic acid as substrate in presence of NADH by l-lactic dehydrogenase enzyme coupled assay
Procedure, shortened: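 Ki by competitive-inhibition fit of MbtI activity across varied CHA (10-500 µM range used for kinetics) and inhibitor levels (0, 5, 10, 20, 50, 100 µM). Coupled lactate dehydrogenase assay at 37 °C: 50 mM HEPES pH 8.0, 0.2 mM NADH, 10 mM MgCl2, 3 U LDH, 10-20 µM MbtI; reactions started with CHA; triplicate.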

[5] = test system: Mycobacterium tuberculosis; experiment: Inhibition of Mycobacterium tuberculosis salicylate synthase expressed in Escherichia coli BL21(DE3) using chorismic acid as substrate in presence of DTT by l-lactic dehydrogenase enzyme coupled assay
Procedure, shortened: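 IC50 with 100 µM DTT present, to probe cysteine reactivity; LDH-coupled assay at 37 °C with 50 µM chorismic acid, 50 mM HEPES pH 8.0, 0.2 mM NADH, 10 mM MgCl2, 10-20 µM MbtI; fitted to single-site IC50 equation.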

[6] = test system: Mycobacterium tuberculosis; experiment: Inhibition of Mycobacterium tuberculosis salicylate synthase expressed in Escherichia coli BL21(DE3) using chorismic acid as substrate in presence of BSA by l-lactic dehydrogenase enzyme coupled assay; procedure, shortened: as §1
[7] = test system: Mycobacterium tuberculosis; experiment: Inhibition of Mycobacterium tuberculosis salicylate synthase expressed in Escherichia coli BL21(DE3) using chorismic acid as substrate in presence of Triton-X-100 by l-lactic dehydrogenase enzyme coupled assay; procedure, shortened: as §1

| Compound | Activity [1] | also measured |
| --- | --- | --- |
| COc1ccc([N+](=O)[O-])cc1S(=O)(=O)Nc1cccc(C(=O)O)c1 | 38.4% | IC50 [2]: 77.6 µM |
| O=C(O)c1cccc(-c2ccc([N+](=O)[O-])cc2)c1 | 36.8% |  |
| O=C(O)c1ccc(-c2ccccc2)o1 | 102% |  |
| COC(=O)c1ccc(-c2ccc([N+](=O)[O-])cc2)o1 | 71.1% |  |
| C/C=C(\Oc1cccc(C(=O)O)c1O)C(=O)O |  | IC50 [2]: 11.6 µM |
| O=C(O)c1ccc(-c2ccncc2)o1 | 45% |  |
| O=C(O)c1ccc(-c2ccc([N+](=O)[O-])cc2Cl)o1 | 21.3% | IC50 [2]: 21.1 µM |
| Cc1nc(C(C)NC(=O)c2ccoc2)sc1C(=O)O (stereo unspecified) | 109% |  |
| O=C(O)c1ccc(-c2ccc(O)cc2)o1 | 96.3% |  |
| Cc1cc(C(=O)O)c2ccc(F)cc2n1 | 101% |  |
| NS(=O)(=O)c1ccc(-c2ccc(C(=O)O)o2)cc1 | 84.6% |  |
| O=C(O)c1ccc(-c2ccc(-c3nn[nH]n3)cc2)o1 | 104% |  |
| COc1ccc(C(=O)O)cc1OCc1ccncc1 | 104% |  |
| O=C(O)c1ccc(-c2ccc([N+](=O)[O-])cc2)o1 | 18.2% | MIC99 [3]: 156 µM (≈ 36.4 µg/mL); Ki [4]: 5.3 µM; inhibition [5]: Active; inhibition [6]: Active; inhibition [7]: Active |
| O=C(O)c1ccc(-c2ccccc2[N+](=O)[O-])o1 | 55.1% |  |
| O=C(O)c1ccc(-c2ccccc2Cl)o1 | 92.4% |  |
| N#Cc1ccc(-c2ccc(C(=O)O)o2)cc1 | 126% |  |
| O=C(O)c1ccc([N+](=O)[O-])cc1Cl | 89.3% |  |
| O=C(O)c1ccc(-c2ccc(C(=O)O)o2)cc1 | 92.4% |  |
| O=C(O)c1ccc(-c2ccc3c(c2)COC3=O)o1 | 58% |  |
| O=C(O)c1ccc(-c2cccc([N+](=O)[O-])c2)o1 | 50.2% |  |
| O=C(O)c1ccc(-c2ccc3nonc3c2)o1 | 46.8% |  |
| CS(=O)(=O)c1ccc(-c2ccc(C(=O)O)o2)cc1 | 98.5% |  |
| O=C(O)c1ccc(-c2ccc(C(F)(F)F)cc2)o1 | 66.3% |  |
